Data reported in ChEMBL document CHEMBL3797120, “Identification of 1,2,3-triazole derivatives that protect pancreatic β cells against endoplasmic reticulum stress-mediated dysfunction and death through the inhibition of C/EBP-homologous protein expression” (Bioorg Med Chem, 2016).
Activity calls are given as the source filed them. The calls are words filed in the database; no cut-off is given here.

Assays:
[1] = biological target: DNA damage-inducible transcript 3 protein (Mus musculus) (UniProt P35639); experiment: Inhibition of endoplasmic reticulum stress-induced CHOP activity in tunicamycin-treated C57BL/6 mouse primary pancreatic islet beta cells assessed as DNA fragmentation at 10 uM after 24 hrs by TUNEL assay (reference value: 40.4%); design: scale not given: the % may be the effect or the level left
DNA damage-inducible transcript 3 protein (Mus musculus), sequence (P35639 whole entry, the tested form may be a part): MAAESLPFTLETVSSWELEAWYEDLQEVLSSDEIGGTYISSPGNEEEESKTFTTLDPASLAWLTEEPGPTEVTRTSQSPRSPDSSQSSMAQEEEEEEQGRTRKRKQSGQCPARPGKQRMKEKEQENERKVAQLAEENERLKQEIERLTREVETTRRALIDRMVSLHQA
Method in brief: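 Primary islet cells from C57BL/6 mice were cultured in CMRL-1066/10% FBS and treated 24 h with Tm 1 μg/ml plus 10 μM compound or DMSO. Cells were fixed in 4% PFA, permeabilized in Triton/citrate, TUNEL-stained (1 h, 37°C), and co-stained for insulin and DAPI. TUNEL+ insulin+ cells were counted as mean ± SD of five wells (~50 islets, 3 mice).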

[2] = biological target: DNA damage-inducible transcript 3 protein (Rattus norvegicus) (UniProt Q62857); experiment: Inhibition of endoplasmic reticulum stress-induced CHOP activity in rat INS-1 cells assessed as restoration of tunicamycin-mediated reduction of 20 mM glucose-stimulated insulin secretion preincubated for 24 hrs followed by glucose addition and subsequent incubation for 45 mins by ELISA; format: cell-based; conditions: INS1
DNA damage-inducible transcript 3 protein (Rattus norvegicus), sequence (Q62857 whole entry, the tested form may be a part): as the sequence (P35639 whole entry, the tested form may be a part) above, with T9A, L10F, T70A, R74S, E97D, P111A, P114A, Q142L counted along it
Method in brief: (§1)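 INS-1 cells seeded at 1 × 10⁵/well and treated 24 h with compounds (with or without Tm). They were washed in Krebs-HEPES buffer pH 7.4 with 1% BSA, preincubated 1 h in 2.5 mM glucose, then stimulated 45 min with 2.5 or 20 mM glucose. Secreted insulin was measured by ELISA and normalized to Bradford total protein. The index is 20 mM/2.5 mM secretion from triplicate wells.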

[3] = biological target: DNA damage-inducible transcript 3 protein (Rattus norvegicus) (UniProt Q62857); experiment: Inhibition of endoplasmic reticulum stress-induced CHOP activity in rat INS-1 cells assessed as suppression of tunicamycin-induced PARP cleavage at 20 uM after 2 to 24 hrs by Western blot method; format: cell-based; conditions: INS1
Method in brief: (§2)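 INS-1 cells seeded at 8 × 10⁵ per 60-mm dish and treated with or without compound, with or without Tm, for the indicated times. Lysates (20 μg protein) were run on 7% SDS-PAGE and blotted with anti-caspase-3 and anti-PARP (1:1000) to detect cleavage. α-Tubulin served as loading control.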

[4] = Inhibition of endoplasmic reticulum stress-mediated upregulation of CHOP protein expression in tunicamycin-treated rat INS-1 cells at 20 uM after 2 to 8 hrs by Western blot method; format: functional, cell-based; conditions: INS1
Method in brief: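 INS-1 cells seeded at 8 × 10⁵ per 60-mm dish and treated with Tm and 20 μM compound or DMSO. Lysates (20 μg protein) were run on 7% SDS-PAGE and blotted with anti-CHOP (1:1000). α-Tubulin served as loading control.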

Mus musculus [5] = experiment: (§3) Antidiabetic activity in streptozotocin-induced diabetic C57BL/6 mouse model assessed as total pancreatic islet area at 20 mg/kg, ip administered for 5 consecutive days with streptozotocin followed by 2 more weeks compound addition without streptozotocin measured post last dose by DAPI staining-based confocal microscopy (reference value: 21.3 +/- 4.4%); format: functional
[6] = Cytoprotective activity against endoplasmic reticulum stress-induced cell death in tunicamycin-treated CHOP knock out C57BL/6 mouse primary pancreatic islet beta cells assessed as DNA fragmentation at 10 uM after 24 hrs by TUNEL assay (reference value: 18.7%); format: functional
Method in brief: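 Primary islet cells isolated from CHOP−/− knockout mice (age-matched males), cultured in CMRL-1066 with 10% FBS, treated with compound (10 μM) plus tunicamycin (1 μg/ml) for 24 h. Cells fixed in 4% paraformaldehyde, permeabilized with 0.1% Triton X-100 in 0.1% sodium citrate, TUNEL stained (1 h, 37°C), co-stained for insulin and DAPI; % TUNEL+ insulin+ cells counted, five wells, islets from 3 mice.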

INS1 [7] = experiment: Cytoprotective activity in endoplasmic reticulum stressed rat INS-1 cells assessed as rescue from tunicamycin-mediated reduction in cell viability at 10 uM after 72 hrs by CellTiter-Glo assay relative to control; format: functional
Method in brief: (§4)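 INS-1 cells seeded at 3 × 10³/well and exposed for 72 h to Tm 0.1 μg/ml plus compound. Viability measured as ATP by CellTiter-Glo. Tm alone was set to 0% and DMSO without Tm to 100% rescue. Values are the mean of three experiments. EC50 was derived for survival.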

[8] = Effect on 2.5 mM glucose-stimulated insulin secretion in rat INS-1 cells preincubated for 24 hrs followed by glucose addition and subsequent incubation for 45 mins by ELISA; format: ADME, cell-based; conditions: ins1, 0.75 h; method in brief: as §1
[9] = Effect on basal CHOP mRNA expression in rat INS-1 cells at 10 uM after 2 to 8 hrs by qRT-PCR method; format: ADME, cell-based; conditions: ins1, 10 µM
Method in brief: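 INS-1 cells seeded at 4 × 10⁵/well and exposed to DMSO or 10 μM compound without Tm for the indicated times. Total RNA (2 μg) was reverse transcribed. CHOP mRNA was measured by qRT-PCR with rat primers, normalized to rat cyclophilin A, and expressed as fold change.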

INS1 [10] = experiment: Cytoprotective activity in endoplasmic reticulum stressed rat INS-1 cells assessed as rescue from tunicamycin-mediated reduction in cell survival after 72 hrs by CellTiter-Glo assay; conditions: INS1, 72 h
Mus musculus [11] = experiment: as §3, with “increase in level of insulin-positive beta cells per” for “total”, “islet” for “islet area”, “relative to control” for “(reference value: 21.3 +/- 4.4%)”; format: functional, organism-based
[12] = Effect on growth rate of rat INS-1 cells at 2.5 to 10 uM after 72 hrs by CellTiter-Glo assay relative to control; format: cell-based; conditions: ins1, 72 h
Method in brief: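 INS-1 cells grown with compound alone (no stressor) and viability/growth read by CellTiter-Glo, compared with DMSO-treated cells.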

[13] = biological target: DNA damage-inducible transcript 3 protein (Mus musculus) (UniProt P35639); experiment: Inhibition of endoplasmic reticulum stress-induced CHOP activity in mouse BetaTC6 cells assessed as decrease in tunicamycin-induced cell death by measuring cell viability at 2.5 to 20 uM after 72 hrs by CellTiter-Glo assay; format: cell-based; conditions: Beta-TC6
Method in brief: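 βTC6 mouse insulinoma cells (DMEM, 15% FBS) seeded at 3 × 10³/well and treated 72 h with Tm 0.25 μg/ml plus DMSO or compound. Viability measured by CellTiter-Glo and expressed as fold change versus Tm alone = 1. Means ± SD of triplicates.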

[14] = Effect on 20 mM glucose-stimulated insulin secretion in rat INS-1 cells preincubated for 24 hrs followed by glucose addition and subsequent incubation for 45 mins by ELISA; format: ADME, cell-based; conditions: ins1, 0.75 h; method in brief: as §1
[15] = Inhibition of endoplasmic reticulum stress-mediated upregulation of CHOP mRNA expression in tunicamycin-treated rat INS-1 cells after 2 to 8 hrs by qRT-PCR method; format: functional, cell-based; conditions: INS1
Method in brief: (§5)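 INS-1 cells seeded at 4 × 10⁵/well and treated with Tm 0.1 μg/ml plus compound, either for 8 h at indicated concentrations or for indicated times at 10 μM. CHOP mRNA was measured by qRT-PCR with rat primers, normalized to rat cyclophilin A, and reported as fold change.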

Mus musculus [16] = experiment: Antidiabetic activity in streptozotocin-induced diabetic C57BL/6 mouse model assessed as decrease in blood glucose level at 20 mg/kg, ip administered for 5 consecutive days with streptozotocin followed by 2 more weeks compound addition without streptozotocin measured every 3 day of compound dosing by glucometer relative to control; format: functional, organism-based
Method in brief: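 Ten-week-old male C57BL/6 mice given STZ 50 mg/kg i.p. (in Na-citrate) once daily for 5 days, together with test agent 20 mg/kg i.p. (2 mg/ml in 10% DMSO/saline; n = 7) or vehicle (n = 6). Dosing without STZ then continued for 2 more weeks. Fasting (5 h) tail blood glucose read by glucometer every third day.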

[17] = biological target: DNA damage-inducible transcript 3 protein (Rattus norvegicus) (UniProt Q62857); experiment: Inhibition of endoplasmic reticulum stress-induced CHOP activity in tunicamycin-treated rat INS-1 cells assessed as DNA fragmentation at 20 uM after 24 hrs by TUNEL assay (reference value: 15%); format: cell-based; design: scale not given: the % may be the effect or the level left; conditions: INS1
Method in brief: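 INS-1 cells seeded at 4 × 10⁴/well and treated 24 h with Tm 0.1 μg/ml plus 20 μM compound. Cells were fixed in 4% PFA, permeabilized, TUNEL-stained 1 h at 37°C, counterstained with DAPI, and imaged by high-content imaging. TUNEL+ percentage is mean ± SD of five images.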

[18] = biological target: DNA damage-inducible transcript 3 protein (Rattus norvegicus) (UniProt Q62857); experiment: Inhibition of endoplasmic reticulum stress-induced CHOP activity in rat INS-1 cells assessed as suppression of tunicamycin-induced caspase-3 cleavage at 20 uM after 2 to 24 hrs by Western blot method; format: cell-based; conditions: INS1; method in brief: as §2
[19] = biological target: DNA damage-inducible transcript 3 protein (Rattus norvegicus) (UniProt Q62857); experiment: Inhibition of endoplasmic reticulum stress-induced CHOP activity in rat INS-1 cells assessed as decrease in sodium palmitate-induced cell death by measuring cell viability at 2.5 to 20 uM after 72 hrs by CellTiter-Glo assay; format: cell-based; conditions: INS1
Method in brief: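 INS-1 cells switched to DMEM/1% FBS/1% BSA and stressed with sodium palmitate (from 5 mM stock in 5% BSA; final 0.2 mM). Treated 72 h with DMSO or compound. Viability measured by CellTiter-Glo. Means ± SD of quadruplicates.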

[20] = biological target: DNA damage-inducible transcript 3 protein (Rattus norvegicus) (UniProt Q62857); experiment: Inhibition of endoplasmic reticulum stress-induced CHOP activity in rat INS-1 cells assessed as decrease in brefeldin A-induced cell death by measuring cell viability at 5 to 20 uM after 72 hrs by CellTiter-Glo assay; format: cell-based; conditions: INS1
Method in brief: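 INS-1 cells treated 72 h with or without brefeldin A 0.2 μg/ml in the presence of DMSO or compound at indicated concentrations. Viability measured by CellTiter-Glo. Means ± SD of quadruplicates.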

[21] = Inhibition of endoplasmic reticulum stress-mediated upregulation of CHOP mRNA expression in tunicamycin-treated rat INS-1 cells at 10 uM by qRT-PCR method; format: functional, cell-based; conditions: INS1, TDE = time-dependent effect; method in brief: as §5
[22] = Inhibition of endoplasmic reticulum stress-mediated upregulation of CHOP mRNA expression in tunicamycin-treated rat INS-1 cells at 5 to 20 uM after 8 hrs by qRT-PCR method; format: functional, cell-based; conditions: INS1; method in brief: as §5
INS1 [23] = experiment: Cytoprotective activity in endoplasmic reticulum stressed rat INS-1 cells assessed as rescue from tunicamycin-mediated reduction in cell viability at 40 uM after 72 hrs by CellTiter-Glo assay relative to control; format: functional; method in brief: as §4
HEK293 = experiment: Inhibition of endoplasmic reticulum stress-mediated upregulation of CHOP gene expression in tunicamycin-treated HEK293 cells after 24 hrs by bright-glo luciferase reporter gene assay; format: functional, cell-based; conditions: Homo sapiens, HEK293, 24 h
Method in brief: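 HEK293 cells stably carrying a CHOP promoter-luciferase reporter were seeded at 7 × 10³/well and incubated 16 h. Compound at indicated concentrations and Tm 1 μg/mL were added, and luciferase read by Bright-Glo 24 h later. IC50 determined for CHOP-Luc inhibition.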

[24] = Inhibition of endoplasmic reticulum stress-mediated upregulation of CHOP mRNA expression in tunicamycin-treated rat INS-1 cells at 10 uM after 2 to 8 hrs by qRT-PCR method; format: functional, cell-based; conditions: INS1; method in brief: as §5

For CCc1ccc(-n2nnc(C(=O)Nc3cccc(F)c3)c2C)cc1, the Activity [1] was 9%, the inhibition [2] was “Active” and the inhibition [3] was “Active”. For the same compound, the inhibition [4] was “Active”, the Activity (Mus musculus [5]) was 44.2% and the Activity [6] was 14.6%. The “%max” value (INS1 [7]) was 87%, the Activity [8] was “Non-toxic” and the Activity [9] was “Non-toxic”. For the same compound, the EC50 (INS1 [10]) was 2.8 µM, the Activity (Mus musculus [11]) was “Active” and the Activity [12] was “Non-toxic”. For the same compound, the inhibition [13] was “Active”, the Activity [14] was “Non-toxic” and the inhibition [15] was “Dose-dependent effect”. For the same compound, the Activity (Mus musculus [16]) was “Active”, the Activity [17] was 1.5% and the inhibition [18] was “Active”. For the same compound, the inhibition [19] was “Active”, the inhibition [20] was “Active” and the inhibition [21] was “tde”.

With CCc1ccc(-n2nnc(C(=O)Nc3ccc(C(=O)O)cc3)c2C)cc1 the “%max” value (INS1 [7]) was 0% and the inhibition [22] was “inactive”.

With CCc1ccc(-n2nnc(C(=O)Nc3ccc(C(=O)OC)cc3)c2C)cc1 the “%max” value (INS1 [7]) was 14% and the inhibition [22] was “inactive”.

With Cc1c(C(=O)Nc2ccccc2)nnn1-c1ccccc1F the “%max” value (INS1 [23]) was 31%, the EC50 (INS1 [10]) was 23 µM and the IC50 (HEK293) was 1.1 µM.

For CCc1ccc(-n2nnc(C(=O)Nc3cc(C)ccc3C)c2C)cc1, the “%max” value (INS1 [7]) was 90%, the inhibition [24] was “Active” and the EC50 (INS1 [10]) was 1.6 µM.
